Experimental data of several laboratories.
Target: Protein-tyrosine kinase 6 (PTK6, Homo sapiens, UniProt Q13882)

| SMILES | test | conditions | measurement | result |
| --- | --- | --- | --- | --- |
| COc1cc2nccc(Oc3ccc(NC(=O)c4c5n(n(-c6ccc(F)cc6)c4=O)CCCC5)cc3)c2cc1OC | enzyme activity, inhibitor | 0.1 µM | inhibition | 37% |
| CCN(CC)CCNC(=O)c1c(C)[nH]c(/C=C2\C(=O)Nc3ccc(F)cc32)c1C | enzyme activity, inhibitor | 10 µM | inhibition | 74% |
| NS(=O)(=O)c1cc(NC(=O)C2(c3ccccc3Cl)CC2)ccc1Oc1cccc(Cl)c1 | cell-free assay, competition with immobilised ligand | 1 µM | remaining binding | 99% |
| COc1cc(Nc2cnc(C#N)c(O[C@H](C)CN(C)C)n2)ncc1-c1cnn(C)c1 | enzyme activity, inhibitor, radiometric | 1 µM | remaining activity | 98% |
| COc1cc2ncnc(Nc3ccc(Oc4ccccc4)cc3C)c2cc1OC | enzyme activity, inhibitor | 1 µM | inhibition | 95% |
| CCN(CC)c1ccc(C2=NNC(=O)CC2C)cc1[N+](=O)[O-] (stereo not drawn) | enzyme activity, inhibitor | 10 µM | remaining activity | 105% |
| Nc1ncnc2occ(-c3ccc(NC(=O)Nc4cc(C(F)(F)F)ccc4F)cc3)c12 | cell-free assay, inhibitor | 20 µM | remaining signal | 20% |
| Cc1ccc(NC(=O)c2ccc(C)c(C(F)(F)F)c2)cc1C#Cc1nn(C2CCC(O)CC2)c2ncnc(N)c12 (stereo not drawn) | cell-free assay | 10 µM | remaining signal | -1% |
| CC(C)(C)c1nc2c(s1)c1nc(N)ncc1c1ccc(NS(=O)(=O)c3c(F)cccc3F)c(F)c12 | enzyme activity, inhibitor, radiometric | 1 µM | remaining activity | 104% |
| CC(=O)C1=C(C)N(c2cccc(C(F)(F)F)c2)C(=O)N[C@@H]1c1ccc(C#N)nc1 | cell-free assay, competition with immobilised ligand | 1 µM | remaining binding | 100% |
| COc1cc(/C=C/C(=O)CC(=O)/C=C/c2ccc(O)c(OC)c2)ccc1O | enzyme activity, inhibitor | 1 µM | activity vs control | 85% |
| O=C1Nc2ccc(Cl)cc2C1=Cc1cc(Cl)c(O)c(Cl)c1 | cell-free assay | 0.5 µM | remaining signal | 73.8% |
| COc1ccc2c(O[C@@H]3C[C@H]4C(=O)N[C@]5(C(=O)O)CC5/C=C\CCCCC[C@H](NC(=O)OC5CCCC5)C(=O)N4C3)cc(-c3csc(NC(=O)C(C)C)n3)nc2c1C (stereo partly drawn) | cell-free assay, competition with immobilised ligand | 1 µM | remaining binding | 97% |
| FC(F)(F)Oc1cccc(-c2cnc3ccc(-c4ccncc4)nn23)c1 | enzyme activity, inhibitor, radiometric | 5 µM | activity vs control | 70% |
| Cc1ccc(Nc2nccc(N(C)c3ccc4c(C)n(C)nc4c3)n2)cc1S(N)(=O)=O | enzyme activity, inhibitor | 10 µM | inhibition | 88% |
| CCCOc1ccc([C@@H]2[C@@H](C(=O)O)[C@H](c3ccc4c(c3)OCO4)CN2CC(=O)Nc2c(CC)cccc2CC)cc1 | cell-free assay, competition with immobilised ligand | 1 µM | remaining binding | 83% |
| C=CC(=O)Nc1cc(Nc2nccc(Nc3cc(Cl)c(F)cc3C(C)(C)O)n2)c(OC)cc1N1CC[C@@H](N(C)C)C1 | enzyme activity, inhibitor | 1 µM | inhibition | 63% |
| CN(c1ccnc(CNc2nc(Nc3ccc4c(c3)CC(=O)N4)ncc2C(F)(F)F)n1)S(C)(=O)=O | cell-free assay, competition with immobilised ligand | 1 µM | remaining binding | 100% |
| O=C1NC(=O)c2cc(Nc3ccc(F)cc3)c(Nc3ccc(F)cc3)cc21 | cell-free assay | 0.5 µM | remaining signal | 95.1% |
| Cc1sc(C(=O)NC2COC2)cc1-n1cc(NC(=O)Nc2c(F)cccc2Cl)cn1 | enzyme activity, inhibitor | 10 µM | remaining activity | 78.9% |
| CNC(=O)Nc1ccc2c(c1)[C@@]1(CC2)OC(=O)N(CC(=O)N(Cc2ccc(F)cc2)[C@@H](C)C(F)(F)F)C1=O | cell-free assay, competition with immobilised ligand | 1 µM | remaining binding | 90% |
| N#CCCc1ccc2c(c1)-c1[nH]c3ccc([N+](=O)[O-])cc3c1CC(=O)N2 | cell-free assay | 0.5 µM | remaining signal | 94.6% |
| O=C1CCc2cc(Nc3cc(OC4CCOCC4)c([N+](=O)[O-])cc3Cl)ccc2N1 | cell-free assay, competition with immobilised ligand | 1 µM | remaining binding | 100% |
| CNC(=O)c1cc(Oc2ccc(NC(=O)Nc3ccc(Cl)c(C(F)(F)F)c3)cc2)ccn1 | enzyme activity, inhibitor | 0.3 µM | inhibition | -3% |
| Cc1cc(C)c(-n2ccn3nc(-c4cccnc4)cc23)cc1NC(=O)c1cc(C#N)cc(S(F)(F)(F)(F)F)c1 | cell-free assay, competition with immobilised ligand | 0.1 µM | remaining binding | 99.5% |
| Cc1ccc(C(=O)NCc2ccsc2)cc1C#Cc1cn(C(C)C)c2ncnc(N)c12 | enzyme activity, inhibitor | 1 µM | activity vs control | 7% |
| CN(C)C1CCN(CC#Cc2nn(C3CCCC3)c3nc(NCc4ccccc4)ncc23)C1 (stereo not drawn) | enzyme activity, inhibitor, FRET | 1 µM | inhibition | 1% |
